Source: ChEMBL document CHEMBL4834436, “Discovery of the S1P2 Antagonist GLPG2938 (1-[2-Ethoxy-6-(trifluoromethyl)-4-pyridyl]-3-[[5-methyl-6-[1-methyl-3-(trifluoromethyl)pyrazol-4-yl]pyridazin-3-yl]methyl]urea), a Preclinical Candidate for the Treatment of Idiopathic Pulmonary Fibrosis” (J Med Chem, 2021)
pEC50, pIC50: −log10 of the molar value. Activity calls are given as the source filed them. The calls are words filed in the database; no cut-off is given here.

Key:
[1] = biological target: T1, Sphingosine 1-phosphate receptor 2 (Homo sapiens, UniProt O95136); assay: Antagonist activity at recombinant human S1P2 receptor in HFL1 cells assessed as inhibition of EC80 S1P-induced IL8 release incubated for 16 to 24 hrs in absence of HSA by ELISA; type: functional, cell-based
T1 sequence (O95136 whole entry): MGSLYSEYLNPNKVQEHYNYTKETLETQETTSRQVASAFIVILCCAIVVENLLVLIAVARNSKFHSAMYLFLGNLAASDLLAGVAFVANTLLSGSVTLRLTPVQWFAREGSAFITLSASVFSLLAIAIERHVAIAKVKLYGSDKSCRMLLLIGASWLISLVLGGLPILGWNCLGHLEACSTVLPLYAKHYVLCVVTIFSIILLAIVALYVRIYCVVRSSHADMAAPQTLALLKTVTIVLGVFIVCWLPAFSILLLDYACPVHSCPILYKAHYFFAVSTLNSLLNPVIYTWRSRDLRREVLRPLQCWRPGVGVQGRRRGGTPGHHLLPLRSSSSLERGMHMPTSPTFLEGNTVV
Procedure, shortened: (§1)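 HFL-1 lung fibroblasts seeded in 96- or 384-well plates, then medium replaced by starvation medium with 1% heat-inactivated FBS, ±1.95% HSA (2% HSA condition), 16–24 h. 10-point 1/3 dilutions, 30 μM top final, 1 h, then S1P at EC80 (without HSA: 1 μM 96-well or 0.5 μM 384-well; with HSA: 5 or 2 μM).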

[2] = Intrinsic clearance unbound in mouse liver microsomes at 1 uM […] by LC-MS/MS analysis; type: ADME, Microsome
[3] = biological target: T1, Sphingosine 1-phosphate receptor 2; assay: Antagonist activity at human S1P2 receptor expressed in CHO cells assessed as EC80 S1P-induced calcium flux measured for 3 mins by fluorescence assay; type: functional, cell-based
Procedure, shortened: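 Same dye-loaded, starved human S1P2-CHO cells; after agonist readout, 15 min at 37 °C, then stimulated with S1P at EC80, fluorescence read 3 min. Max/baseline ratio normalized to vehicle and S1P EC80. 10-point 1/3 dilutions from 20 μM final; IC50 derived; geometric mean of ≥2 runs.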

[4] = biological target: T1, Sphingosine 1-phosphate receptor 2; assay: Antagonist activity at recombinant human S1P2 receptor expressed in CHO cells assessed as EC80 S1P-induced activation incubated for 4 hrs in presence of [35S]GTPgammaS by Topcount reader; type: functional, cell-based
Procedure, shortened: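 Membranes from stable lines overexpressing recombinant human S1P2, preincubated with PVT-WGA SPA beads, mixed with compound serial dilutions, [35S]GTPγS and S1P at EC80. Incubated 4 h at room temperature, centrifuged, scintillation counted. Antagonist mode; IC50 as geometric mean of ≥2 runs.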

[5] = biological target: T1, Sphingosine 1-phosphate receptor 2; assay: Agonist activity at human S1P2 receptor expressed in CHO cells assessed as calcium flux measured for 3 mins by fluorescence assay; type: functional, cell-based; conditions: read-out: IC50 (the source's name)
Procedure, shortened: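 CHO cells stably overexpressing human S1P2, seeded overnight at 37 °C/5% CO2, washed and starved 1 h in F-12 with 0.1% fatty-acid-free BSA, loaded with Fluo 8 dye with 5 mM probenecid. Compound added, fluorescence read 3 min; max/baseline ratio normalized to vehicle and S1P EC100. 10-point 1/3 dilutions from 23.3 μM final; EC50 derived; geometric mean of ≥2 runs.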

[6] = Intrinsic clearance unbound in human liver microsomes at 1 uM […] by LC-MS/MS analysis; type: ADME, Microsome
[7] = biological target: T1, Sphingosine 1-phosphate receptor 2; assay: Antagonist activity at recombinant human S1P2 receptor in HFL1 cells assessed as inhibition of EC80 S1P-induced IL8 release incubated for 16 to 24 hrs in presence of 2% HSA by ELISA; type: functional, cell-based; procedure, shortened: as §1
[8] = biological target: T1, Sphingosine 1-phosphate receptor 2; assay: Displacement of radio labeled-SIP from human recombinant S1P2 receptor expressed in CHO cell membranes […] by radioligand based competition binding assay; set-up: species or system Membrane
[9] = biological target: T1, Sphingosine 1-phosphate receptor 2; assay: Antagonist activity at recombinant human S1P2 receptor in HFL1 cells assessed as inhibition of EC80 S1P-induced IL8 release measured as unbound concentration incubated for 16 to 24 hrs in presence of 2% HSA by ELISA; type: functional, cell-based; conditions: filed as antagonist, time 16-24 hrs
Procedure, shortened: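 IL8 IC50 from the 2% HSA condition converted to free IC50 = IC50 × fu,medium, where fu,medium is estimated from human plasma protein binding fraction unbound and the serum percentage used in the assay.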

CYP2C9 = CYP2C9 (Homo sapiens, UniProt P11712); assay: Inhibition of recombinant CYP2C9 (unknown origin) at 10 uM; type: ADME
Chain of CYP2C9 (P11712 whole entry): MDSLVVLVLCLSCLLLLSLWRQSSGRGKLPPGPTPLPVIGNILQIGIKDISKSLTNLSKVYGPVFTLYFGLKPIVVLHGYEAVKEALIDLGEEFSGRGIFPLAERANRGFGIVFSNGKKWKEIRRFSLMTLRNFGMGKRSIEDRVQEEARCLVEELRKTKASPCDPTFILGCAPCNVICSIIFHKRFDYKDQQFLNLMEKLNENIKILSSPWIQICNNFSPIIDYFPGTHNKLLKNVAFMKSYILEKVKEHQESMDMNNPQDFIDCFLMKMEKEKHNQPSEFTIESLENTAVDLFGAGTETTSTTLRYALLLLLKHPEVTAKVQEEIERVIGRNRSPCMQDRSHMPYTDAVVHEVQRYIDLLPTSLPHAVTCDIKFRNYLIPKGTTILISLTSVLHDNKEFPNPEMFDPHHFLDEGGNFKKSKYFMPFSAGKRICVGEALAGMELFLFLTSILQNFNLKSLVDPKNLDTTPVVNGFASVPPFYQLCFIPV

CYP3A4 = CYP3A4 (Homo sapiens, UniProt P08684); assay: Inhibition of recombinant CYP3A4 (unknown origin) at 10 uM; type: ADME
Chain of CYP3A4 (P08684 whole entry): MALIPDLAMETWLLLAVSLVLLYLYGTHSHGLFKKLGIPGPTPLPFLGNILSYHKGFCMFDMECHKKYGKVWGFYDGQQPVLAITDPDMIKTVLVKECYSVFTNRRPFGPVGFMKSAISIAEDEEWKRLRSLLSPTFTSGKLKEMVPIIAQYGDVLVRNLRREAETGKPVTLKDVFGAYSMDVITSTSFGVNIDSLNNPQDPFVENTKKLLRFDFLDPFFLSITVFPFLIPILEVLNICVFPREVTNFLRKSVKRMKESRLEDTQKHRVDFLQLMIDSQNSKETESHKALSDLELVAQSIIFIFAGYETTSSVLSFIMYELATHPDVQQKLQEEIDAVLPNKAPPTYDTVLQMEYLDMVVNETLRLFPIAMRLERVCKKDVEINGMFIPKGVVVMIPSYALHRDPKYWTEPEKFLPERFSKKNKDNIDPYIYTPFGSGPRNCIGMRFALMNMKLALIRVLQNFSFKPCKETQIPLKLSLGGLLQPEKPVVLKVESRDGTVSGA

CYP2C19 = CYP2C19 (Homo sapiens, UniProt P33261); assay: Inhibition of recombinant CYP2C19 (unknown origin) at 10 uM; type: ADME
Chain of CYP2C19 (P33261 whole entry): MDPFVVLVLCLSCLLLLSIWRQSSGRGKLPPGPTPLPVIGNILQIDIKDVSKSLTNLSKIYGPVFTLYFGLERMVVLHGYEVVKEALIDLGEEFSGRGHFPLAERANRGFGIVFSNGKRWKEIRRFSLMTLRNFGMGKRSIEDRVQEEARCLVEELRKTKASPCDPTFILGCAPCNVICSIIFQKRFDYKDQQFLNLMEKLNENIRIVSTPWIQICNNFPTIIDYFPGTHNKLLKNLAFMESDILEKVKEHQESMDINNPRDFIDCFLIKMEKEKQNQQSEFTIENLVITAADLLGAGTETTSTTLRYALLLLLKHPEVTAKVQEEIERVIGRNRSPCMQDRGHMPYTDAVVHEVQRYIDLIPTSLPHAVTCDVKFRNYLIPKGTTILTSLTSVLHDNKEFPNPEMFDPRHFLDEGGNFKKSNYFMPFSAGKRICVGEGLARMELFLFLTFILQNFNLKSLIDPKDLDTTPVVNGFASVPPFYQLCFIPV

Mus musculus = assay: Antifibrotic activity against intranasal bleomycin-induced C57BL/6 mouse lung fibrosis model assessed as reduction in Ashcroft score at 50 mg/kg, po twice daily for 14 days; type: functional, organism-based; conditions: time 14.0 day
Procedure, shortened: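 Male C57BL/6 mice (7–8 weeks on arrival, one week acclimation) given bleomycin intranasally; prophylactic oral dosing twice daily for 14 days. Lungs scored histologically by Matsuse-modified Ashcroft score; 14–15 mice per group; Mann–Whitney vs bleomycin/vehicle.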

SMILES	pIC50 [1]	CL free [2] [mL/min/kg]	pIC50 [3]	pIC50 [4]	pEC50 [5]	CL free [6] [mL/min/kg]	further results
Cc1cc(CNC(=O)Nc2cc(Cl)nc(Cl)c2)ncc1-c1cn(C)nc1C	9.11	200	6.52	6.11			
Cc1cc(CO)nc(NNC(=O)Nc2cc(Cl)nc(Cl)c2)c1			< 5.18	4.51	< 4.64		
COCCOc1cc(NC(=O)NCc2cc(C)c(-c3cn(C)nc3C(F)(F)F)nn2)cc(Cl)n1	6.19	317	3.39	3.19		< 23.3	pIC50 [7]: 5.49
Cc1cc(NNC(=O)Nc2cc(Cl)nc(Cl)c2)ncc1-c1cn(C)nc1C			< 5.85	6.10	< 4.64		pIC50 [8]: 6.72
Cc1cc(CNC(=O)Nc2cc(C(F)(F)F)nc(OCCO)c2C)nnc1-c1cn(C)nc1C(F)(F)F	6.80	91.7	4.08	3.77			fIC50 [9]: 5.4 nM; pIC50 [7]: 6.59
Cc1cc(CNC(=O)c2cc3c(Cl)nc(Cl)cc3[nH]2)ncc1-c1cn(C)nc1C	8.89	633	6.05	5.89			
Cc1cc(NNC(=O)Nc2cc(Cl)nc(Cl)c2)nc(-c2cnn(C)c2)c1			< 5.68	5.51	< 4.64		
Cc1cc(NNC(=O)Nc2cc(Cl)nc(Cl)c2)ncc1C#N			5.22	5.15	< 4.64		
CCOc1cc(NC(=O)NCc2cc(C)c(-c3cn(C)nc3C(F)(F)F)nn2)cc(C#N)n1	7.46	< 105	4.96	4.46		< 28.3	fIC50 [9]: 3 nM; pIC50 [7]: 7.17
CCOc1nc(C#N)cc(NC(=O)NCc2cc(C)c(-c3cn(C)nc3C(F)(F)F)nn2)c1C	7.62	< 163	5.15	4.62		< 35	fIC50 [9]: 0.19 nM; pIC50 [7]: 7.77
Cc1cc(CNC(=O)Nc2cc(Cl)cc(Cl)c2)ncc1-c1cn(C)nc1C	9.52	2650	6.80	6.52			
Cc1cc(CNC(=O)Nc2cc(Cl)nc(OCC(F)F)c2)nnc1-c1cn(C)nc1C(F)(F)F	7.44	< 167	5.14	4.44		< 50	fIC50 [9]: 1.3 nM; pIC50 [7]: 7.15
CCOc1cc(NC(=O)NCc2cc(C)c(-c3cn(C)nc3C(F)(F)F)cn2)cc(Cl)n1	7.66	450	7.96	4.66		150	inhibition at 10 µM (CYP2C9): 83%; inhibition at 10 µM (CYP3A4): 83%; inhibition at 10 µM (CYP2C19): 100%
CCOC(=O)c1cc(C)cc(NNC(=O)Nc2cc(Cl)nc(Cl)c2)n1			6.12	5.68	< 4.64		pIC50 [8]: 6.52
Cc1cc(NNC(=O)Nc2cc(Cl)nc(Cl)c2)nc(C(=O)N(C)C)c1			< 4.72		< 4.64		
CCOc1cc(NC(=O)NCc2cc(C)c(-c3cn(C)nc3C)cn2)cc(Cl)n1	10.49	700	7.40	6.49	5.33		
Cc1cc(CNC(=O)c2cc(Cl)nc(Cl)c2)ncc1-c1cn(C)nc1C	< 7.00	85	< 4.72	< 4.00			
CCOc1nc(C)cc(NC(=O)NCc2cc(C)c(-c3cn(C)nc3C(F)(F)F)nn2)c1C#N	< 4.70	2270	< 4.70	< 1.70			pIC50 [7]: < 4.52
Cc1cc(CNC(=O)c2cc3c(Cl)cc(Cl)cc3[nH]2)ncc1-c1cn(C)nc1C	9.21	> 783	6.96	6.21			

SMILES	pIC50 [1]	CL free [2] [mL/min/kg]	pIC50 [3]	pIC50 [4]	pEC50 [5]	CL free [6] [mL/min/kg]	further results
Cc1cc(NNC(=O)Nc2cc(Cl)nc(Cl)c2)nc(C(=O)N(C)C2CC2)c1			< 4.70		< 4.64		
CCOc1nc(Cl)cc(NC(=O)NCc2cc(C)c(-c3cn(C)nc3C(F)(F)F)nn2)c1C	7.82	< 533	5.06	4.82		< 127	fIC50 [9]: 0.16 nM; pIC50 [7]: 7.49
Cc1cc(NNC(=O)Nc2cc(Cl)nc(Cl)c2)ncc1N(C)C			5.44	5.28	< 4.64		
Cc1ccc(=O)n(-c2ccccc2)c1							Activity (Mus musculus): Active
Cc1cc(CNC(=O)Nc2cc(OCC(O)CO)nc(C(F)(F)F)c2)nnc1-c1cn(C)nc1C(F)(F)F (stereo not given)	< 4.96	< 76.7	< 5.18	< 1.96		31.7	pIC50 [7]: < 5.00
Cc1cc(CNc2nc3cc(Cl)c(Cl)cc3[nH]2)ncc1-c1cn(C)nc1C	9.37	2580	8.05	6.37			
Cc1cc(CNC(=O)Nc2cc(OCCN(C)C)nc(C(F)(F)F)c2)nnc1-c1cn(C)nc1C(F)(F)F	< 5.00	< 90	2.67	< 2.00		23.3	
CCOc1cc(NC(=O)NCc2cc(C)c(N3CC(C)OC(C)C3)cn2)cc(Cl)n1 (stereo not given)	6.98	500	7.80	3.98		125	
CCOc1nc(C)cc(NC(=O)NCc2cc(C)c(-c3cn(C)nc3C(F)(F)F)nn2)c1Cl	7.59	250	5.06	4.59		< 25	fIC50 [9]: 0.55 nM; pIC50 [7]: 7.31
CCOc1nc(Cl)cc2nc(NCc3cc(C)c(-c4cn(C)nc4C)cn3)[nH]c12	8.65	1370	7.48	5.65			
CCOc1cc(NC(=O)NCc2cc(C)c(Nc3cn(C)nc3C)cn2)cc(C(F)(F)F)n1	7.26	867	7.92	4.26		267	
Cc1cc(NNC(=O)Nc2cc(Cl)nc(Cl)c2)nc(-c2ccc(F)cc2)c1			5.89	5.21	< 4.64		
Cc1cc(CNC(=O)Nc2cc(OCCO)nc(C(F)(F)F)c2)nnc1-c1cn(C)nc1C(F)(F)F	6.15	102	3.46	3.15		< 23.3	fIC50 [9]: 87 nM; pIC50 [7]: 6.09
Cc1cc(CNC(=O)Cc2ccc(Cl)c(Cl)c2)ncc1-c1cn(C)nc1C		3770	< 4.72				IC50 ([4]; cho): Not Active
CCOc1cc(NC(=O)NCc2cc(C)c(-c3cn(C)nc3C(F)(F)F)nn2)cc(C)n1	6.62	< 58.3	4.27	3.62		< 15	fIC50 [9]: 15 nM; pIC50 [7]: 6.71
Cc1cc(C#N)nc(NNC(=O)Nc2cc(Cl)nc(Cl)c2)c1			< 5.18		< 4.64		
Cc1cc(NNC(=O)Nc2cc(Cl)nc(Cl)c2)ncc1-c1cnn(C)c1			5.59	5.47	< 4.64		pIC50 [8]: 5.92
Cc1cc(NNC(=O)Nc2cc(Cl)nc(Cl)c2)ncc1-c1ccn(C)n1			5.40	5.03	< 4.64		
Cc1cc(NNC(=O)Nc2cc(Cl)nc(Cl)c2)nc(C(=O)NC2CC2)c1			5.35		< 4.64		
